Data taken from ChEMBL document CHEMBL4765437, “Design, synthesis and biological evaluation of pyrazolo[3,4-d]pyrimidine-based protein kinase D inhibitors” (Eur J Med Chem, 2020).
Calls of active or inactive are those of the source. The rule behind the calls is not given here.

Tests used:
[1] = test system: K562; test: Antiproliferative activity against human K562 cells assessed as reduction in cell viability incubated for 72 hrs by IncuCyte live-cell automated imaging analysis; settings: K562, 72 h
[2] = test system: Z-138; test: Antiproliferative activity against human Z138 cells assessed as reduction in cell viability incubated for 72 hrs by IncuCyte live-cell automated imaging analysis; settings: Z-138, 72 h
[3] = test system: HL-60; test: Antiproliferative activity against human HL-60 cells assessed as reduction in cell viability incubated for 72 hrs by IncuCyte live-cell automated imaging analysis; settings: HL-60, 72 h
[4] = Antiproliferative activity against human DND41 cells assessed as reduction in cell viability incubated for 72 hrs by IncuCyte live-cell automated imaging analysis; settings: DND41, 72 h
[5] = test system: CAPAN-1; test: Antiproliferative activity against human CAPAN-1 cells assessed as reduction in cell viability incubated for 72 hrs by IncuCyte live-cell automated imaging analysis; settings: CAPAN-1, 72 h
[6] = test system: NCI-H460; test: Antiproliferative activity against human NCI-H460 cells assessed as reduction in cell viability incubated for 72 hrs by IncuCyte live-cell automated imaging analysis; settings: NCI-H460, 72 h
[7] = test system: LN-229; test: Antiproliferative activity against human LN-229 cells assessed as reduction in cell viability incubated for 72 hrs by IncuCyte live-cell automated imaging analysis; settings: LN-229, 72 h
[8] = test system: HCT-116; test: Antiproliferative activity against human HCT-116 cells assessed as reduction in cell viability incubated for 72 hrs by IncuCyte live-cell automated imaging analysis; settings: HCT-116, 72 h
[9] = test system: PANC-1; test: Antiproliferative activity against human PANC-1 cells assessed as reduction in cell proliferation at 5 uM measured after 48 to 144 hrs by MTT assay; format: functional, cell-based; settings: time 48-144 hrs
How it was run: (§1)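 PANC-1 cells at 2000 cells/well, attached 4 h, then given compound at 5 µM or 0.25% DMSO vehicle. Grown 0, 48, 96 or 144 h, then MTT at 0.5 mg/mL final for 3 h, lysis in DMSO, absorbance at 550 nm. Four experiments (n=4), mean and SEM; two-way ANOVA with Dunnett's test against DMSO.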

[10] = molecular target: T1, Serine/threonine-protein kinase D2 (Homo sapiens, UniProt Q9BZL6); test: Inhibition of recombinant FLAG-tagged PKD2 (unknown origin) expressed in HEK293T cells using Syntide-2 as substrate measured after 15 mins by ADP-Glo assay
T1 sequence (Q9BZL6 whole entry): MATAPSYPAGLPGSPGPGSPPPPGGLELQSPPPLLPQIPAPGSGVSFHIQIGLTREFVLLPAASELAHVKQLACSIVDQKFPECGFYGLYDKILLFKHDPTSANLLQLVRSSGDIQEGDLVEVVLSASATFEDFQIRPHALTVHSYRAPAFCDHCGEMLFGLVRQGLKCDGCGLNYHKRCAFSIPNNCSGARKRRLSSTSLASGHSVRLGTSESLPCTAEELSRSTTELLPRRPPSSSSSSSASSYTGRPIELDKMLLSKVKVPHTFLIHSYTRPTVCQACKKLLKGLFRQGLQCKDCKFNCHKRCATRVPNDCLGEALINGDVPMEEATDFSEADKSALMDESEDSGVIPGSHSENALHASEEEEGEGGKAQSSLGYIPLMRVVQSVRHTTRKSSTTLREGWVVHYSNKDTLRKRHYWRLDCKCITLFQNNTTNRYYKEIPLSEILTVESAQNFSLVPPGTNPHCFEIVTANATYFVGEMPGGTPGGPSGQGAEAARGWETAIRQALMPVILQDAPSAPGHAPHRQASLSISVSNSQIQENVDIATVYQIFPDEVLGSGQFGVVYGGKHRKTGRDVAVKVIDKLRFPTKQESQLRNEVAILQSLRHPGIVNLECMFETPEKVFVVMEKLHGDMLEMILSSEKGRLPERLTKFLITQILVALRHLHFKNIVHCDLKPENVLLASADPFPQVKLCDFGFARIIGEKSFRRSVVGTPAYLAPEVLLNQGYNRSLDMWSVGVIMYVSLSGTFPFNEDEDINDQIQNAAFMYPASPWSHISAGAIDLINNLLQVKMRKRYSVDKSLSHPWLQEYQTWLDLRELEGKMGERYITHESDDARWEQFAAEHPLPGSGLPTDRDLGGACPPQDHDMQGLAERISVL

[11] = test system: PANC-1; test: Antiproliferative activity against human PANC-1 cells assessed as reduction in cell proliferation at 5 uM measured after 96 to 144 hrs by MTT assay; format: functional, cell-based; settings: time 96-144 hrs; how it was run: as §1
[12] = molecular target: Protein kinase C delta type (Homo sapiens) (UniProt Q05655); test: Inhibition of recombinant human full-length N-terminal GST-fused PKCdelta (1 to 676 residues) expressed in baculovirus expression system at 1 to 10 uM using MARCKS peptide as substrate measured after 10 mins by [gamma-32P]ATP by scintillation counting method; settings: dose 1-10 µM
How it was run: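 Radiometric PKCδ assay: 50 mM Tris-HCl pH 7.4, 10 mM MgCl2, 4 µL phosphatidylserine/PDBu vesicle stock (dried lipids resuspended in 50 mM Tris pH 7.4 and sonicated), 50 ng PKCδ, 5 µg MARCKS peptide substrate, 25 µM ATP plus 2 µCi [γ-32P]ATP.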

[13] = molecular target: T2, Serine/threonine-protein kinase D1 (Homo sapiens, UniProt Q15139); test: Inhibition of recombinant FLAG-tagged PKD1 (unknown origin) expressed in HEK293T cells using Syntide-2 as substrate measured after 15 mins by ADP-Glo assay
T2 sequence (Q15139 whole entry): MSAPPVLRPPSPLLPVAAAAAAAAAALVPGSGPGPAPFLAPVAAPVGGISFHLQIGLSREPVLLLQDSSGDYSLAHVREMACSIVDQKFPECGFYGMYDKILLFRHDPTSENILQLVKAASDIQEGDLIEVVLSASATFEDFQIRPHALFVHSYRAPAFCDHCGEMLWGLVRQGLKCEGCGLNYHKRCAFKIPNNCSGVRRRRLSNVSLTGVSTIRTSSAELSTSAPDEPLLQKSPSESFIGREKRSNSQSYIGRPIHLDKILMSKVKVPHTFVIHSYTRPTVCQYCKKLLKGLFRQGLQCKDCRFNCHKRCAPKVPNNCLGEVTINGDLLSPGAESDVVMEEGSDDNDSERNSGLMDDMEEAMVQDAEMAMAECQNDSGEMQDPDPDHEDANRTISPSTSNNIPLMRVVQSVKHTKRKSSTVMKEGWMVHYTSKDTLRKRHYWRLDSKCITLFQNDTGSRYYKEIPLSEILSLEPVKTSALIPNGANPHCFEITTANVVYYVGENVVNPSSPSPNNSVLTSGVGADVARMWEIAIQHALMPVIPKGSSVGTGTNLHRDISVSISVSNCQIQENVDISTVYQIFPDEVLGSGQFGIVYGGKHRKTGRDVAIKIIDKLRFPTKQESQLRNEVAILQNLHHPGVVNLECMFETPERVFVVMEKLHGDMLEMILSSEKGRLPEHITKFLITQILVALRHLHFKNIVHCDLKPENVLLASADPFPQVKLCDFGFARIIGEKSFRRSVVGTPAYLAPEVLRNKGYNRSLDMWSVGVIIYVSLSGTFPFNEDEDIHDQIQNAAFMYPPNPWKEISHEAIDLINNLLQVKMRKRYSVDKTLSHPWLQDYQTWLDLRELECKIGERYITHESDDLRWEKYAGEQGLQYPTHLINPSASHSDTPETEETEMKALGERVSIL

[14] = molecular target: T3, Serine/threonine-protein kinase D3 (Homo sapiens, UniProt O94806); test: Inhibition of recombinant FLAG-tagged PKD3 (unknown origin) expressed in HEK293T cells using Syntide-2 as substrate measured after 15 mins by ADP-Glo assay
T3 sequence (O94806 whole entry): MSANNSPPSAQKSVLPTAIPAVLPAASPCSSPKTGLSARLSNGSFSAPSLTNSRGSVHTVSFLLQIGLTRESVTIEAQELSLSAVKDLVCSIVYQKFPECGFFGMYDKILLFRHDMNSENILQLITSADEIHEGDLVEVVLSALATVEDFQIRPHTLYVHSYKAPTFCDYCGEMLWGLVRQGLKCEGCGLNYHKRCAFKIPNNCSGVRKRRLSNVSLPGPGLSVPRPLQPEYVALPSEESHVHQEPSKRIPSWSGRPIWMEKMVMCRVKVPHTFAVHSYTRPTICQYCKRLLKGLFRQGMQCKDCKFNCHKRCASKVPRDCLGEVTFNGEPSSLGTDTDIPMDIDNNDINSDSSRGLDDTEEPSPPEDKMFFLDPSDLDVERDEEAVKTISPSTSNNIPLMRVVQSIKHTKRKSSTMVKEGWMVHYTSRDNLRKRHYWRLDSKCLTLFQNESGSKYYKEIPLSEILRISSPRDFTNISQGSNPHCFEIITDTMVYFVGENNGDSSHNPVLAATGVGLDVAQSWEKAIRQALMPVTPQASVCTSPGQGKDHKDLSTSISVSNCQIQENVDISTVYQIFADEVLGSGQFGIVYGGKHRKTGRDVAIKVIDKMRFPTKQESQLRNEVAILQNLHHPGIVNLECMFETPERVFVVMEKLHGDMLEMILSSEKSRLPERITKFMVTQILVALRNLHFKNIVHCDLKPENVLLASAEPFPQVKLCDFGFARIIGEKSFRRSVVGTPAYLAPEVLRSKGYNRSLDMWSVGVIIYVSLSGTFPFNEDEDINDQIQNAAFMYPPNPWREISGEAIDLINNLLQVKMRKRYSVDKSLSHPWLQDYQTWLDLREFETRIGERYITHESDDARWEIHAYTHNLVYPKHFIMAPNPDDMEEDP

[15] = molecular target: Calcium/calmodulin-dependent protein kinase type II subunit alpha (Homo sapiens) (UniProt Q9UQM7); test: Inhibition of recombinant human full-length N-terminal GST-fused CaMK2alpha (1 to 478 residues) expressed in baculovirus expression system at 1 to 10 uM using Syntide-2 peptide as substrate measured after 10 mins by [gamma-32P]ATP by scintillation counting method; settings: dose 1-10 µM
How it was run: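 Radiometric kinase assay in 40 µL: 50 mM Tris-HCl pH 7.4, 10 mM MgCl2, 2 mM CaCl2, calmodulin, 50 ng CAMKIIα, 2 µg Syntide-2 substrate, 25 µM ATP plus 2 µCi [γ-32P]ATP, with compounds at the indicated concentrations.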

Protein kinase C delta type (Homo sapiens), sequence (Q05655 whole entry, looked up, the tested form may be a part): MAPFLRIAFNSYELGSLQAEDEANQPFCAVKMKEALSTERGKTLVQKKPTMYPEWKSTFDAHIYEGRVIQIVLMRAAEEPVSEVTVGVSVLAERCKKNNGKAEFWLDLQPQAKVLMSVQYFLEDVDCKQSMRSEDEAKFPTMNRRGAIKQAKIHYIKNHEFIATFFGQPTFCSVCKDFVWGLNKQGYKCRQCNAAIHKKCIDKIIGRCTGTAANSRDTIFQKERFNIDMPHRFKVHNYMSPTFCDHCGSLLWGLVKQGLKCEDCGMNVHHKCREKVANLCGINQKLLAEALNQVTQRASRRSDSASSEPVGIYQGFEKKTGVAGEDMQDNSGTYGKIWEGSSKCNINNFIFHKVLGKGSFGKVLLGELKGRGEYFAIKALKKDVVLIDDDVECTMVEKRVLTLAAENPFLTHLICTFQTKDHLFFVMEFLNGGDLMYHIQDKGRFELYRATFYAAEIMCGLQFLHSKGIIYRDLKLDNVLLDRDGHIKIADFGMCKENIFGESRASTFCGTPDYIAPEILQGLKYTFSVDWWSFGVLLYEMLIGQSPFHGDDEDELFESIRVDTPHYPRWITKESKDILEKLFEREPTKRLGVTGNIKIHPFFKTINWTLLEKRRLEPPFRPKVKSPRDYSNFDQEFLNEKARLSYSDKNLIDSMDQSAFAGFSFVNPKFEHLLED
Calcium/calmodulin-dependent protein kinase type II subunit alpha (Homo sapiens), sequence (Q9UQM7 whole entry, the tested form may be a part): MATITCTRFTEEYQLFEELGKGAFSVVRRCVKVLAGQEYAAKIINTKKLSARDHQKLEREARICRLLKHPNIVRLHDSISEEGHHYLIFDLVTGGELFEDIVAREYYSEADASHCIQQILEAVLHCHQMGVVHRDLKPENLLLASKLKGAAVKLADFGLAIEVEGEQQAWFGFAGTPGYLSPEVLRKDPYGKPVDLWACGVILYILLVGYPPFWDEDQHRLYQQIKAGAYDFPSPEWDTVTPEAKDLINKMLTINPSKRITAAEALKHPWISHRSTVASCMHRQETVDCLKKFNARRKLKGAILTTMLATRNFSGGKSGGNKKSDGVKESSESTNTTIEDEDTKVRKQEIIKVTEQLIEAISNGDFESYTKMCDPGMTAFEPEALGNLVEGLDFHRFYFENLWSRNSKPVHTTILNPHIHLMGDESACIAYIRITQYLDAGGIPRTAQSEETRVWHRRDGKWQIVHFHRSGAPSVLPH

SMILES | IC50 [1] | IC50 [3] | IC50 [6] | IC50 [8] | IC50 [10] | inhibition [12] | IC50 [13] | IC50 [14] | inhibition [15] | IC50 [2] | IC50 [4] | IC50 [5] | IC50 [7] | Activity [9] | Activity [11]
CC(C)(CO)Cn1nc(-c2c[nH]c3ccccc23)c2c(N)ncnc21 | 12 µM | 27.6 µM | 14 µM | 13.4 µM | – | – | – | – | – | 19.6 µM | 13.1 µM | 4.7 µM | 52.6 µM | – | –
Nc1ncnc2c1c(-c1c[nH]c3ccccc13)nn2CC1CCNCC1 | > 100 µM | 17.9 µM | > 95.8 µM | > 100 µM | – | – | – | – | – | 35.3 µM | 42.7 µM | 40.7 µM | 80.6 µM | inactive | –
CCOc1ccc2cc(-c3nn(CC4CCN(C)CC4)c4ncnc(N)c34)ccc2n1 | > 100 µM | > 100 µM | > 100 µM | > 55.2 µM | – | – | – | – | – | 30.4 µM | 35.5 µM | > 100 µM | 45.2 µM | – | –
CC[C@@H](N)CNc1ccnc(-c2cc(-c3cnn(C)c3)ccc2O)n1 | 2.2 µM | 1 µM | 1.9 µM | 1.7 µM | 0.009 µM | – | 0.016 µM | – | – | 0.7 µM | 1 µM | 1.8 µM | 0.6 µM | – | –

Second part, led by results:

IC50 [1] | IC50 [3] | IC50 [6] | IC50 [8] | IC50 [10] | inhibition [12] | IC50 [13] | IC50 [14] | inhibition [15] | SMILES | IC50 [2] | IC50 [4] | IC50 [5] | IC50 [7] | Activity [9] | Activity [11]
> 33.7 µM | > 25.6 µM | 73.9 µM | 63 µM | – | – | – | – | – | Cn1cc(-c2nn(C(C)(C)C)c3ncnc(N)c23)c2ccccc21 | > 38.2 µM | > 41.4 µM | 21.3 µM | > 78.3 µM | – | –
3.7 µM | 7.8 µM | 4 µM | 2.5 µM | 0.094 µM | inactive | 0.108 µM | 0.108 µM | inactive | CC(C)(C)n1nc(-c2c[nH]c3ccccc23)c2c(N)ncnc21 | 9.7 µM | 9.8 µM | 1.6 µM | 39.2 µM | – | Active
> 36.3 µM | 24.1 µM | > 100 µM | > 100 µM | 0.786 µM | – | 1.01 µM | 0.616 µM | – | CC(C)(C)n1nc(Cc2cccc3ccccc23)c2c(N)ncnc21 | > 23.7 µM | > 26.1 µM | 23 µM | > 100 µM | – | –
